Here are results for 4 molecules from ChEMBL document CHEMBL1125396, “Synthesis and in vitro biological profile of all four isomers of the potent muscarinic agonist 3-(3-methyl-1,2,4-oxadiazol-5-yl)-1-azabicyclo[2.2.1]heptane” (J Med Chem, 1992).

Test [1] in a line: Ratio of Kapp(NMS)/Kapp(OXO-M). The method, boiled down: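 Ratio of Kapp values from displacement of [3H]NMS (0.01–1.0 nM, 60 min, 30 °C) and of [3H]oxotremorine-M (0.2-5 nM, HEPES pH 7.4, 40 min, 30 °C) in rat cortical membranes; 2 μM atropine nonspecific; each Kapp occupancy-corrected geometric mean of ≥3 determinations.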
Test [2] addresses T1, Muscarinic acetylcholine receptor (Rattus norvegicus) (UniProt P08482+P08483+P08485+P08911+P10980). The test is described as follows: In vitro ability to displace [3H]N-methylscopolamine from the muscarinic receptor in rat cerebral cortical membranes. Type of test: cell membranes. A digest of the protocol: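 Rat (250-300 g) cerebral cortex crude synaptosomal-mitochondrial membranes (sucrose homogenate, 1000g then 17000g spins). [3H]NMS at 0.01–1.0 nM, nonspecific binding with 2 μM atropine; 60 min at 30 °C; GF/B filtration, saline rinses, scintillation counting. Kapp corrected for ligand occupancy; four concentrations in triplicate; geometric mean of ≥3 separate determinations.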

Test [3] addresses Muscarinic acetylcholine receptor M3 (Cavia porcellus) (UniProt Q8VH26). Description: In vitro evaluation for the relative maximum against Muscarinic M3 receptor compare to carbachol. Format: functional. A digest of the protocol:
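Guinea pig ileum longitudinal muscle-myenteric plexus (male, 300-400 g), 1 g tension, Krebs bicarbonate at 37 °C; isometric tension change measured to peak; maximum response expressed as percentage of that to 1 μM carbachol.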

Test [4] addresses Muscarinic acetylcholine receptor M3 (Cavia porcellus, UniProt Q8VH26). Description: In vitro contraction of guinea pig myenteric plexus preparation (mediated by Muscarinic M3 receptor). Format: functional. A digest of the protocol: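 Distal ileum longitudinal muscle-myenteric plexus strips from male guinea pigs (300-400 g) under 1 g tension in 3 mL Krebs bicarbonate, 37 °C, equilibrated ≥60 min. Isometric contraction read for ≥30 s to clear peak, ≥45 min between compounds; responses as % of 1 μM carbachol maximum. EC50 by nonlinear iterative curve fitting; geometric mean of at least four determinations.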

Test [5] deals with T2, Muscarinic acetylcholine receptor M2 (Homo sapiens, UniProt P08172).
T2 sequence (P08172 whole entry): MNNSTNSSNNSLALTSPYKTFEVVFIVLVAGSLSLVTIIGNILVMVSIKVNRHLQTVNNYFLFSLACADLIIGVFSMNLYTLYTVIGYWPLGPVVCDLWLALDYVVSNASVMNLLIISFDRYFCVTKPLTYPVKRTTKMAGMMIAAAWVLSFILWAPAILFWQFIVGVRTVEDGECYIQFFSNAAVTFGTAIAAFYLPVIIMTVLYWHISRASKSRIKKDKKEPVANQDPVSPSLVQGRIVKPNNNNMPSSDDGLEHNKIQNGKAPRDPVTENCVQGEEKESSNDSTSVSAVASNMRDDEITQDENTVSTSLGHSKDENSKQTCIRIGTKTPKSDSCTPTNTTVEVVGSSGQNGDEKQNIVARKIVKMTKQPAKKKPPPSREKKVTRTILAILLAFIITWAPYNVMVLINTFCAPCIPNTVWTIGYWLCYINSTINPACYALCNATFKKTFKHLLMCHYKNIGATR
Description: In vitro negative chronotropic effect on electrically driven guinea pig atria(mediated by Muscarinic M2 receptor). Type of test: functional, Cavia porcellus. Particulars: target entry is the homologue from another species. A digest of the protocol:
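Paired atria from male guinea pigs (300-400 g) under 1 g tension in Krebs bicarbonate with 22 mM glucose, paced by field stimulation (3-4 Hz, 2-3 ms). After 60 min equilibration, noncumulative dose-response curves for negative chronotropy, each application held to maximum effect; ≥45 min between curves. EC50 from geometric mean of at least two determinations.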

For test [6], the target named is T1, Muscarinic acetylcholine receptor (Rattus norvegicus). Description: In vitro ability to displace [3H]oxotremorine-M from the muscarinic receptor in rat cerebral cortical membranes. Type of test: cell membranes. The method, boiled down: (§1)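 Rat cortical P2 membranes washed and resuspended 1/100 (wet w/v) in 20 mM HEPES pH 7.4. [3H]oxotremorine-M at 0.2-5 nM, nonspecific binding with 2 μM atropine; 40 min at 30 °C; filtration on polyethyleneimine-presoaked GF/C filters, saline wash, scintillation counting. Kapp corrected for ligand occupancy; four concentrations in triplicate; geometric mean of ≥3 determinations.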

In test [7] the target is T3, Muscarinic acetylcholine receptor M1 (Rattus norvegicus) (UniProt P08482).
T3 sequence (whole entry): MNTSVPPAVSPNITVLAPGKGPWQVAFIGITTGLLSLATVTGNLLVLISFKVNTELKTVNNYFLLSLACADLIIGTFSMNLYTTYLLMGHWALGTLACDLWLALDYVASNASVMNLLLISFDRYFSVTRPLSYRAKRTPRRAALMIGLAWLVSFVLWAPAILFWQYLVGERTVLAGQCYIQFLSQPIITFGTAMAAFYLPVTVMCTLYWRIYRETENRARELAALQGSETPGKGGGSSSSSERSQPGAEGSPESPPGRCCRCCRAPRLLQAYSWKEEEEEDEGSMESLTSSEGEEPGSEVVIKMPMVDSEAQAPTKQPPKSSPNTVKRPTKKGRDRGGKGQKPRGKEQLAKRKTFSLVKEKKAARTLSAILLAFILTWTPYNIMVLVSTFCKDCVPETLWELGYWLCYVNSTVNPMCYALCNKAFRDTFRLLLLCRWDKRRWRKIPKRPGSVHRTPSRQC
The test is described as follows: In vitro evaluation for the relative maximum against Muscarinic M1 receptor compare to muscarine. Type of test: functional. A digest of the protocol: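 Maximum depolarizing response determined by raising agonist concentration until plateau, expressed relative to muscarine; responses related to a reference depolarization set at 1.0; ganglia each from a different rat.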

Test [8] has as its target T4, Muscarinic acetylcholine receptor M1 (Rattus norvegicus, UniProt P08482).
T4 sequence (P08482 whole entry): T3 sequence (whole entry)
Description: Compound was tested in vitro for depolarizing response on the rat superior cervical ganglion (mediated by Muscarinic M1 receptor. Type of test: functional, tissue-based. The method, boiled down: (§2)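 Responses related to a reference depolarizing response set at 1.0. Agonist concentration raised until response levelled off; EC50 taken as concentration giving half-maximum; at least two determinations, each ganglion from a different rat.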

Test [9] has as its target T5, Muscarinic acetylcholine receptor M2 (Homo sapiens) (UniProt P08172).
T5 sequence (whole entry): T2 sequence (P08172 whole entry)
Description: In Vitro evaluation for the relative maximum against Muscarinic M2 receptor compare to carbachol. Type of test: functional. The following applies: Cavia porcellus. The method, boiled down:
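Guinea pig paired atria (male, 300-400 g) in Krebs bicarbonate with 22 mM glucose, 1 g tension, electrically paced (3-4 Hz, 2-3 ms); noncumulative dose-response curves to maximum negative chronotropic effect, ≥45 min apart; maximum response expressed relative to that of carbachol.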

Test [10] has as its target T1, Muscarinic acetylcholine receptor (Rattus norvegicus). The test is described as follows: In vitro ability to displace muscarinic agonist [3H]oxotremorine-M from high affinity state of the receptor in rat cerebral cortical membranes. Format: cell membranes. The following applies: Membrane. A digest of the protocol: as §1
Test [11] addresses T4, Muscarinic acetylcholine receptor M1. Description: Compound was tested in vitro for depolarizing response on the rat superior cervical ganglion (mediated by Muscarinic M1 receptor). Type of test: functional, tissue-based. A digest of the protocol:
as §2

Chain of Muscarinic acetylcholine receptor M3 (Cavia porcellus) (Q8VH26 1-587): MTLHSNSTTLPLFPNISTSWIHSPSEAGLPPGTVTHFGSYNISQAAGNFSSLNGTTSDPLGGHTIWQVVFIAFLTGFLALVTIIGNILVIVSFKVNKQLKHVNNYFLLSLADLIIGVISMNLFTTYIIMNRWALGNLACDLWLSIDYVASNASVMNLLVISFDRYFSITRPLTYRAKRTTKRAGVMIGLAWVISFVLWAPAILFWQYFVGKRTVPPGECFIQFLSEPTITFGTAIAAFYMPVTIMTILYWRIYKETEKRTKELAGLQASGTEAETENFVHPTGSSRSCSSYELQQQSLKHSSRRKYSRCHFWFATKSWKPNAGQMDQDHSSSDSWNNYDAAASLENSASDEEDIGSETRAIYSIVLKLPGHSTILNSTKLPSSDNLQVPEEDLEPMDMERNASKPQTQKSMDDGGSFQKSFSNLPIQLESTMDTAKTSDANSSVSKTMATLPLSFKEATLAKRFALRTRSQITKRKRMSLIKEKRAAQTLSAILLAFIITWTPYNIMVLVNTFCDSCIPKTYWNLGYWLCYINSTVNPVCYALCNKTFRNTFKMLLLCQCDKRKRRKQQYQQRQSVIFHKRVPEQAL
Chain of Muscarinic acetylcholine receptor M3 (Q8VH26 whole entry): as the sequence (Q8VH26 1-587) above

With `Cc1noc([C@H]2CN3CC[C@@H]2C3)n1`, the Ratio in test [1] stood at 1400. Besides, the K app in test [2] is 2200 nM; in test [6], 1.6 nM. Moreover, the RM in test [3] was 0.93; in test [7], 0.76; in [9] it was 0.96. For the same molecule, the half-maximal effective concentration (EC50) in [4] stood at 16 nM; in test [5] it was 19 nM; in [8], 90 nM.

In the case of `Cc1noc([C@@H]2CN3CC[C@@H]2C3)n1`, the Ratio in test [1] is 1200. The figures for the K app in [2] and in [10] were 370 nM and 0.32 nM, respectively. For the same molecule, the figures for the RM in test [3], in test [7] and in [9] were 0.97, 1.16 and 0.94, respectively. Also, the EC50 in test [4] was found to be 2.4 nM; in test [5], 3.3 nM; in [11] it was 7 nM.

Turning to `Cc1noc([C@H]2CN3CC[C@H]2C3)n1`, the Ratio in test [1] was determined as 1200. Also, the values for the K app in [2] and in test [6] were 32 nM and 0.027 nM, respectively. Further, the RM in test [3] came to 0.91; in test [7] it was 0.94; in test [9] it was 0.91. The EC50 in test [4] came out at 0.045 nM; in [5], 0.039 nM; in test [11], 2.4 nM.

Regarding `C[N+](C)(C)CCOC(N)=O`, the Ratio in test [1] was 4500. Moreover, the K app in [2] turned out to be 22000 nM; in test [6], 4.9 nM.
